Square brackets hold non-standard residues; d marks the D form. Peptide text beside a SMILES is read from it. * marks the point of attachment. Trp(6-Cl) = N[C@@H](Cc1c[nH]c2cc(Cl)ccc12)C(=O)O; X2 = O=C(O)[C@H]1CCCC[C@@H]1C(=O)*; 3Pal = N[C@@H](Cc1cccnc1)C(=O)O

Chain of Insulin-like growth factor 1 receptor (P08069 31-736 limits assumed): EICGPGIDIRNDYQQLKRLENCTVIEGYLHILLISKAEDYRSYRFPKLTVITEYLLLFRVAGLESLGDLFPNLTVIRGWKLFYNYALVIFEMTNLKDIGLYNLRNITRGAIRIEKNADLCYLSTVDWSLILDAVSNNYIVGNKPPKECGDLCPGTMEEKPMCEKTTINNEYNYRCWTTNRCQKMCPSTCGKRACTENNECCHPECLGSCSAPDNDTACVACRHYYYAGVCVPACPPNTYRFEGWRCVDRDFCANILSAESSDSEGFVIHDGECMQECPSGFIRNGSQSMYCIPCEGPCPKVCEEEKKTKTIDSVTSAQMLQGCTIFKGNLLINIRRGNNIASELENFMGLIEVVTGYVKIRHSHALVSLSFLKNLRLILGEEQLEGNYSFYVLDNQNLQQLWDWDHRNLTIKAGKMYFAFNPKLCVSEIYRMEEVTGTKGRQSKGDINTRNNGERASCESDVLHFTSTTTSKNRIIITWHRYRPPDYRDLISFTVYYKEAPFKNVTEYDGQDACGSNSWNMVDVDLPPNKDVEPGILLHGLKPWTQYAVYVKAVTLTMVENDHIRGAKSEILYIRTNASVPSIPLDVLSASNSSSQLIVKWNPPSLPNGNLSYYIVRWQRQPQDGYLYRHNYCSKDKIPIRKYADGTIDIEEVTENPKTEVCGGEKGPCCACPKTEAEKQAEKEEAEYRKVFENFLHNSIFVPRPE
Chain of Insulin-like growth factor 1 receptor (P08069 741-1367 limits assumed): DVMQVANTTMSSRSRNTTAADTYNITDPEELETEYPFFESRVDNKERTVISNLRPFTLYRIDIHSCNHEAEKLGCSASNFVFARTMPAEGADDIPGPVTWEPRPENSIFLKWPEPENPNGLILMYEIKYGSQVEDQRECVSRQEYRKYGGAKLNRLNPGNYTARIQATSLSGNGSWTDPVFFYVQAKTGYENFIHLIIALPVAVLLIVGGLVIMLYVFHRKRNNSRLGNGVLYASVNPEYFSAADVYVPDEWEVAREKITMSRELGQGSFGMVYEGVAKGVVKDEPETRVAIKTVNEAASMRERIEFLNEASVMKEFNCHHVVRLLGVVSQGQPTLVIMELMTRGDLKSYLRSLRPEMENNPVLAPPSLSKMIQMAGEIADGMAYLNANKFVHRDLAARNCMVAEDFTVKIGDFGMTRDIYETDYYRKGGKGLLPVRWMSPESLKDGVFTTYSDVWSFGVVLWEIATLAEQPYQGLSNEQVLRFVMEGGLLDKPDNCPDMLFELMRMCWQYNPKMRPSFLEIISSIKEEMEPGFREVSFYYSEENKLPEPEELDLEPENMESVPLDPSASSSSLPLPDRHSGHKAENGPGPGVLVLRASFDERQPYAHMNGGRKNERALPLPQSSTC

This assay has as its target Insulin-like growth factor 1 receptor (Homo sapiens, UniProt P08069). Kind of assay: Activity at pre-activated human GST-His6-tagged IGF-1R expressed in Sf9 cells assessed as initial phosphorylation rate at 10 uM measured every 2 mins for 60 mins by Michaelis-Menten constant based ADP Quest assay. The procedure, abridged: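 Reaction buffer was the same plus 0.1 mg/mL BSA, with kinase, peptide substrate and detection reagents. Started with ATP; fluorescence read every 2 min for 60 min; 3 independent experiments.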
In the case of `CNC(=O)[C@H](Cc1c[nH]c2ccccc12)NC(=O)[C@H](CCC(=O)O)NC(=O)[C@H](Cc1ccccc1)NC(=O)[C@H](Cc1ccc(O)cc1)NC(=O)[C@H](CC(=O)O)NC(C)=O`, the Activity was determined as 6.2 nM/s.

As for `CNC(=O)[C@H](Cc1c[nH]c2cc(Cl)ccc12)NC(=O)[C@H](CCC(=O)O)NC(=O)[C@H](Cc1ccccc1)NC(=O)[C@H](Cc1ccc(O)cc1)NC(=O)[C@H](Cc1cccnc1)NC(C)=O` (Ac-[3Pal]YFE[Trp(6-Cl)]-NHMe), the Activity was found to be 1 nM/s.

Turning to `CNC(=O)[C@H](Cc1ccccc1)NC(=O)[C@H](CCC(=O)O)NC(=O)[C@H](Cc1ccccc1)NC(=O)[C@H](Cc1ccc(O)cc1)NC(=O)[C@@H]1CCC[C@H]1C(=O)O` (HELM PEPTIDE1{[O=C(O)[C@@H]1CCC[C@H]1C(=O)[*:2]].Y.F.E.F.[CN[*:1]]}$$$$V2.0), the Activity came to 3.8 nM/s.

`CNC(=O)[C@H](Cc1ccc(Cl)c(Cl)c1)NC(=O)CNC(=O)[C@H](Cc1ccccc1)NC(=O)[C@H](Cc1ccc(O)cc1)NC(=O)[C@H](CC(=O)O)NC(C)=O` (HELM PEPTIDE1{[ac].D.Y.F.G.[O=C([C@H](Cc1ccc(Cl)c(Cl)c1)N[*:1])[*:2]].[CN[*:1]]}$$$$V2.0): the Activity came out at 0.55 nM/s.

Consider `CNC(=O)[C@H](Cc1ccc2ccccc2c1)NC(=O)CNC(=O)[C@H](Cc1ccccc1)NC(=O)[C@H](Cc1ccc(O)cc1)NC(=O)[C@H](CC(=O)O)NC(C)=O` (HELM PEPTIDE1{[ac].D.Y.F.G.[O=C([C@H](Cc1ccc2ccccc2c1)N[*:1])[*:2]].[CN[*:1]]}$$$$V2.0), for which the Activity came out at 0.24 nM/s.

Consider `CNC(=O)[C@H](Cc1ccccc1)NC(=O)[C@H](CCC(=O)O)NC(=O)[C@H](Cc1ccccc1)NC(=O)[C@H](Cc1ccc(O)cc1)NC(=O)[C@H]1CCC[C@@H]1C(=O)O` (HELM PEPTIDE1{[O=C(O)[C@H]1CCC[C@@H]1C(=O)[*:2]].Y.F.E.F.[CN[*:1]]}$$$$V2.0), for which the Activity worked out at 0.24 nM/s.

`CNC(=O)[C@@H](Cc1c[nH]c2ccccc12)NC(=O)[C@H](CCC(=O)O)NC(=O)[C@H](Cc1ccccc1)NC(=O)[C@H](Cc1ccc(O)cc1)NC(=O)[C@H](CC(=O)O)NC(C)=O`: the Activity was 0.28 nM/s.

`CNC(=O)[C@H](Cc1c[nH]c2cc(Cl)ccc12)NC(=O)[C@H](CCC(=O)O)NC(=O)[C@H](Cc1ccccc1)NC(=O)[C@H](Cc1ccc(O)cc1)NC(=O)[C@H]1CCCC[C@@H]1C(=O)O` (X2-YFE[Trp(6-Cl)]-NHMe): the Activity was found to be 7.5 nM/s.

`CNC(=O)[C@H](Cc1c[nH]c2cc(Cl)ccc12)NC(=O)[C@H](CCC(=O)O)NC(=O)[C@H](Cc1ccccc1)NC(=O)[C@H](Cc1ccc(O)cc1)NC(=O)[C@H](CCC(=O)O)NC(C)=O` (HELM PEPTIDE1{[ac].E.Y.F.E.[O=C([C@H](Cc1c[nH]c2cc(Cl)ccc12)N[*:1])[*:2]].[CN[*:1]]}$$$$V2.0): the Activity stood at 3.3 nM/s.

Take `CNC(=O)[C@H](Cc1ccccc1)NC(=O)[C@H](CCC(=O)O)NC(=O)[C@H](Cc1ccccc1)NC(=O)[C@H](Cc1ccc(O)cc1)NC(=O)[C@H]1CCCC[C@@H]1C(=O)O` (HELM PEPTIDE1{[O=C(O)[C@H]1CCCC[C@@H]1C(=O)[*:2]].Y.F.E.F.[CN[*:1]]}$$$$V2.0): the Activity came out at 5.2 nM/s.

As for `CNC(=O)[C@H](Cc1c[nH]c2ccccc12)NC(=O)[C@H](CCC(=O)O)NC(=O)[C@H](Cc1ccccc1)NC(=O)[C@H](Cc1ccc(O)cc1)NC(=O)[C@@H]1CCCC[C@@H]1C(=O)O`, the Activity was 4.6 nM/s.

For the compound `CNC(=O)[C@H](Cc1c[nH]c2ccccc12)NC(=O)[C@H](CCC(=O)O)NC(=O)[C@H](Cc1ccccc1)NC(=O)[C@H](Cc1ccc(O)cc1)NC(=O)[C@H]1CCC[C@@H]1C(=O)O` (HELM PEPTIDE1{[O=C(O)[C@H]1CCC[C@@H]1C(=O)[*:2]].Y.F.E.W.[CN[*:1]]}$$$$V2.0), the Activity amounted to 0.84 nM/s.

Turning to `CNC(=O)[C@H](Cc1ccccc1)NC(=O)[C@H](CCC(=O)O)NC(=O)[C@H](Cc1ccccc1)NC(=O)[C@H](Cc1ccc(O)cc1)NC(=O)[C@H](CC(=O)O)NC(C)=O` (HELM PEPTIDE1{[ac].D.Y.F.E.F.[CN[*:1]]}$$$$V2.0), the Activity was 1.7 nM/s.

These data come from ChEMBL document CHEMBL2146397, “The Substrate-Activity-Screening methodology applied to receptor tyrosine kinases: a proof-of-concept study” (Eur J Med Chem, 2012).
